Test results as given in ChEMBL document CHEMBL4342528, “Discovery of a First-in-Class Protein Arginine Methyltransferase 6 (PRMT6) Covalent Inhibitor” (J Med Chem, 2020).
Activity calls are given as the source filed them. The calls are words filed in the database; no cut-off is given here.

What was measured:
[1] = target: T1, Protein arginine N-methyltransferase 6 (Homo sapiens, UniProt Q96LA8); experiment: Inhibition of PRMT6 (unknown origin) assessed as reduction in incorporation of [3H]-labeled methyl group into biotinylated substrate using [3H-SAM] at 10 uM incubated for 1 hr by scintillation proximity assay
Procedure, shortened: (§1)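 Panel of 33 methyltransferases (22 PKMTs, 3 DNMTs, 8 PRMTs), each tested at 10 and 50 μM compound. Activity was read as ³H-methyl transfer from ³H-SAM in a radiometric assay done as previously described.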
Target sequence in this assay (Q96LA8 whole entry, looked up): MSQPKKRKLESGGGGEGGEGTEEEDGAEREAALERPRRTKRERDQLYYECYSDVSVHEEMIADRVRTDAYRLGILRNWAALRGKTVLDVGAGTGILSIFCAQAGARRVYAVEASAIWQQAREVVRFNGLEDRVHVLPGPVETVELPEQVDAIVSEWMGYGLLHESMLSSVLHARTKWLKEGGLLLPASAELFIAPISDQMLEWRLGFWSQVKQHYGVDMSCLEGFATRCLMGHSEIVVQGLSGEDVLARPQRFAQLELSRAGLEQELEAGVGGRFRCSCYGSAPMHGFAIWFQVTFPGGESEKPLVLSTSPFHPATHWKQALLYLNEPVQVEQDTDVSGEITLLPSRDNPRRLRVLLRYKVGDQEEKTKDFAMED

[2] = target: T2, Protein arginine N-methyltransferase 1 (Homo sapiens, UniProt Q99873); experiment: Inhibition of PRMT1 in human MCF7 cells assessed as reduction in H4R3me2a levels incubated for 2 days by fluorescence based assay; type: cell-based
Procedure, shortened: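 MCF7 cells with endogenous PRMT1 were treated with compound for 2 days, with MS023 (1 μM) as positive control. The H4R3me2a fluorescence signal was normalized to H4 and fitted nonlinearly to give IC50.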

[3] = target: T3, Protein arginine N-methyltransferase 3 (Homo sapiens, UniProt O60678); experiment: Covalent binding affinity to human PRMT3 assessed as covalent adduct. formation at 300 uM pre-incubated for 1 hr by mass spectrometry
T3 sequence (O60678 2-531 limits assumed): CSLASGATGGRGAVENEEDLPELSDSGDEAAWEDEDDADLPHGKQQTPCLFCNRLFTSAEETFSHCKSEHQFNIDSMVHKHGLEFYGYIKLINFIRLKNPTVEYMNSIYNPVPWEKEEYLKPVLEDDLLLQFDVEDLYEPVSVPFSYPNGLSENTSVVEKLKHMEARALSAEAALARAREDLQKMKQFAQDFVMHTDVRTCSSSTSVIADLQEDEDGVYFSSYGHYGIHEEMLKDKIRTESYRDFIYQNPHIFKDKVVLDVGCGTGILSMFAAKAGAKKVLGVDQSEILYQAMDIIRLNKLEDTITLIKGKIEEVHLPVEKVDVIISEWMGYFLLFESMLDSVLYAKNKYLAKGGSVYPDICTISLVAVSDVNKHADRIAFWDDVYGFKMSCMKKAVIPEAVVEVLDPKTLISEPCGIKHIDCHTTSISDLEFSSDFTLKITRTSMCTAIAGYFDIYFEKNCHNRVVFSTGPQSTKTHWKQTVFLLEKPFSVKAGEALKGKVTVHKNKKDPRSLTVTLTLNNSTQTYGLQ
Procedure, shortened: (§2)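 PRMT protein at 15 μM was incubated 1 h at room temperature with a 20-fold molar excess of inhibitor (300 μM). The reaction was quenched with 0.1% aqueous TFA, separated by HPLC (5–95% acetonitrile in water) and analysed by ESI time-of-flight LC/MS for protein–ligand adduct mass.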

[4] = target: Histone-lysine N-methyltransferase SMYD3 (Homo sapiens) (UniProt Q9H7B4); experiment: Inhibition of SMYD3 (unknown origin) assessed as reduction in incorporation of [3H]-labeled methyl group into biotinylated substrate using [3H-SAM] at 10 uM incubated for 1 hr by scintillation proximity assay; procedure, shortened: as §1
Sequence of Histone-lysine N-methyltransferase SMYD3 (Homo sapiens) (Q9H7B4 whole entry): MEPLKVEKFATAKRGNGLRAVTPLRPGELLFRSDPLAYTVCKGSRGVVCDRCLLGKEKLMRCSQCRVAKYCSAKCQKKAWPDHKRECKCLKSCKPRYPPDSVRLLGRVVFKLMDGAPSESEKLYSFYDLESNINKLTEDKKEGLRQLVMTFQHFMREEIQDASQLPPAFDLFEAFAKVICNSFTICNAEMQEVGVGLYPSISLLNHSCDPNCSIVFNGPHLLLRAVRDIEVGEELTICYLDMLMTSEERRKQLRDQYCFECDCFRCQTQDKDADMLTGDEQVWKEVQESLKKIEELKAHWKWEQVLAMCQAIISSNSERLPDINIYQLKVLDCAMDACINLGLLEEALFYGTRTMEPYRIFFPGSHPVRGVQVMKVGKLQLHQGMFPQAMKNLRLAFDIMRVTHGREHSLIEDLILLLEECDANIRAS

[5] = target: T4, Protein arginine N-methyltransferase 8 (Homo sapiens, UniProt Q9NR22); experiment: Covalent binding affinity to human PRMT8 assessed as covalent adduct. formation at 300 uM pre-incubated for 1 hr by mass spectrometry; procedure, shortened: as §2
Target sequence in this assay (Q9NR22 2-394 limits assumed): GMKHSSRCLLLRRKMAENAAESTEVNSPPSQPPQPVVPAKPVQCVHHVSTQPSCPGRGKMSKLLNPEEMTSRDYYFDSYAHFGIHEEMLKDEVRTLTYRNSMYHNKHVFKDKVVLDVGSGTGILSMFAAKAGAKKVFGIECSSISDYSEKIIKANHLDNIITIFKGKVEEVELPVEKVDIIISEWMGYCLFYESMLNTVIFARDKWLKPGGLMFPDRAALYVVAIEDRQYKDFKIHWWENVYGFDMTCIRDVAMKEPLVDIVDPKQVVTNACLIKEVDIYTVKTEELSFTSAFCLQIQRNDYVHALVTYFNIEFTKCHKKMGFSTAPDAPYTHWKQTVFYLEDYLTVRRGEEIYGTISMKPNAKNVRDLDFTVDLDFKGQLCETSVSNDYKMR

[6] = target: Histone-lysine N-methyltransferase SETD2 (Homo sapiens) (UniProt Q9BYW2); experiment: Inhibition of SETD2 (unknown origin) assessed as reduction in incorporation of [3H]-labeled methyl group into biotinylated substrate using [3H-SAM] at 10 uM incubated for 1 hr by scintillation proximity assay; procedure, shortened: as §1
[7] = target: T2, Protein arginine N-methyltransferase 1; experiment: Covalent binding affinity to human PRMT1 assessed as covalent adduct. formation at 300 uM pre-incubated for 1 hr by mass spectrometry; procedure, shortened: as §2
Target sequence in this assay (Q99873 whole entry, looked up): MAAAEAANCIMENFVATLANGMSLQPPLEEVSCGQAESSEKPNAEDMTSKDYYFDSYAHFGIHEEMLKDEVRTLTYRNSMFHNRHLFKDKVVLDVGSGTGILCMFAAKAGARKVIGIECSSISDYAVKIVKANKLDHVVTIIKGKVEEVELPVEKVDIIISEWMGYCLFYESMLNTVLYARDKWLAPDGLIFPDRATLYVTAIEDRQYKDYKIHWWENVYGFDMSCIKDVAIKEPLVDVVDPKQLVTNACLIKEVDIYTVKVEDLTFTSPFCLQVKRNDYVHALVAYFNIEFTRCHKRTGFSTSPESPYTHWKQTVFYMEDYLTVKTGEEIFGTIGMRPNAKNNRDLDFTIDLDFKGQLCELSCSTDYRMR

[8] = target: Histone-lysine N-methyltransferase NSD2 (Homo sapiens) (UniProt O96028); experiment: Inhibition of NSD2 (unknown origin) at 10 uM using [3H-SAM] and nucleosome as substrate incubated for 1 hr by scintillation proximity assay; procedure, shortened: as §1
[9] = target: T4, Protein arginine N-methyltransferase 8; experiment: Inhibition of PRMT8 (unknown origin) assessed as reduction in incorporation of [3H]-labeled methyl group into biotinylated substrate using [3H-SAM] at 10 uM incubated for 1 hr by scintillation proximity assay; procedure, shortened: as §1
Target sequence in this assay (Q9NR22 2-394 limits assumed): as the sequence (Q9NR22 2-394 limits assumed) above

[10] = target: Histone-lysine N-methyltransferase SUV39H1 (Homo sapiens) (UniProt O43463); experiment: Inhibition of SUV39H1 (unknown origin) assessed as reduction in incorporation of [3H]-labeled methyl group into biotinylated substrate using [3H-SAM] at 50 uM incubated for 1 hr by scintillation proximity assay relative to control; procedure, shortened: as §1
[11] = target: Histone-lysine N-methyltransferase PRDM9 (Homo sapiens) (UniProt Q9NQV7); experiment: Inhibition of PRDM9 (unknown origin) assessed as reduction in incorporation of [3H]-labeled methyl group into biotinylated substrate using [3H-SAM] at 10 uM incubated for 1 hr by scintillation proximity assay; procedure, shortened: as §1
[12] = target: Histone-lysine N-methyltransferase SETDB1 (Homo sapiens) (UniProt Q15047); experiment: Inhibition of SETDB1 (unknown origin) assessed as reduction in incorporation of [3H]-labeled methyl group into biotinylated substrate using [3H-SAM] at 10 uM incubated for 1 hr by scintillation proximity assay; procedure, shortened: as §1
[13] = target: Histone-lysine N-methyltransferase ASH1L (Homo sapiens) (UniProt Q9NR48); experiment: Inhibition of ASH1L (unknown origin) at 10 uM using [3H-SAM] and nucleosome as substrate incubated for 1 hr by scintillation proximity assay; procedure, shortened: as §1
[14] = target: T1, Protein arginine N-methyltransferase 6; experiment: Inhibition of human PRMT6 using [3H]SAM as donor and [3H]methylated biotin-labeled peptide as substrate by scintillation proximity assay
Procedure, shortened: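 Compound titrated into the reaction; 1 h enzyme–compound preincubation stated for PRMT6. Methylated peptide captured on streptavidin/scintillant-coated plates and counted (cpm). IC50 from concentration–response, triplicate, mean ± SD.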
Target sequence in this assay (Q96LA8 whole entry): as the sequence (Q96LA8 whole entry, looked up) above

[15] = target: Histone-lysine N-methyltransferase, H3 lysine-79 specific (Homo sapiens) (UniProt Q8TEK3); experiment: Inhibition of DOT1L (unknown origin) at 10 uM using [3H-SAM] and nucleosome as substrate incubated for 1 hr by scintillation proximity assay; procedure, shortened: as §1
Sequence of Histone-lysine N-methyltransferase, H3 lysine-79 specific (Homo sapiens) (Q8TEK3 whole entry, looked up): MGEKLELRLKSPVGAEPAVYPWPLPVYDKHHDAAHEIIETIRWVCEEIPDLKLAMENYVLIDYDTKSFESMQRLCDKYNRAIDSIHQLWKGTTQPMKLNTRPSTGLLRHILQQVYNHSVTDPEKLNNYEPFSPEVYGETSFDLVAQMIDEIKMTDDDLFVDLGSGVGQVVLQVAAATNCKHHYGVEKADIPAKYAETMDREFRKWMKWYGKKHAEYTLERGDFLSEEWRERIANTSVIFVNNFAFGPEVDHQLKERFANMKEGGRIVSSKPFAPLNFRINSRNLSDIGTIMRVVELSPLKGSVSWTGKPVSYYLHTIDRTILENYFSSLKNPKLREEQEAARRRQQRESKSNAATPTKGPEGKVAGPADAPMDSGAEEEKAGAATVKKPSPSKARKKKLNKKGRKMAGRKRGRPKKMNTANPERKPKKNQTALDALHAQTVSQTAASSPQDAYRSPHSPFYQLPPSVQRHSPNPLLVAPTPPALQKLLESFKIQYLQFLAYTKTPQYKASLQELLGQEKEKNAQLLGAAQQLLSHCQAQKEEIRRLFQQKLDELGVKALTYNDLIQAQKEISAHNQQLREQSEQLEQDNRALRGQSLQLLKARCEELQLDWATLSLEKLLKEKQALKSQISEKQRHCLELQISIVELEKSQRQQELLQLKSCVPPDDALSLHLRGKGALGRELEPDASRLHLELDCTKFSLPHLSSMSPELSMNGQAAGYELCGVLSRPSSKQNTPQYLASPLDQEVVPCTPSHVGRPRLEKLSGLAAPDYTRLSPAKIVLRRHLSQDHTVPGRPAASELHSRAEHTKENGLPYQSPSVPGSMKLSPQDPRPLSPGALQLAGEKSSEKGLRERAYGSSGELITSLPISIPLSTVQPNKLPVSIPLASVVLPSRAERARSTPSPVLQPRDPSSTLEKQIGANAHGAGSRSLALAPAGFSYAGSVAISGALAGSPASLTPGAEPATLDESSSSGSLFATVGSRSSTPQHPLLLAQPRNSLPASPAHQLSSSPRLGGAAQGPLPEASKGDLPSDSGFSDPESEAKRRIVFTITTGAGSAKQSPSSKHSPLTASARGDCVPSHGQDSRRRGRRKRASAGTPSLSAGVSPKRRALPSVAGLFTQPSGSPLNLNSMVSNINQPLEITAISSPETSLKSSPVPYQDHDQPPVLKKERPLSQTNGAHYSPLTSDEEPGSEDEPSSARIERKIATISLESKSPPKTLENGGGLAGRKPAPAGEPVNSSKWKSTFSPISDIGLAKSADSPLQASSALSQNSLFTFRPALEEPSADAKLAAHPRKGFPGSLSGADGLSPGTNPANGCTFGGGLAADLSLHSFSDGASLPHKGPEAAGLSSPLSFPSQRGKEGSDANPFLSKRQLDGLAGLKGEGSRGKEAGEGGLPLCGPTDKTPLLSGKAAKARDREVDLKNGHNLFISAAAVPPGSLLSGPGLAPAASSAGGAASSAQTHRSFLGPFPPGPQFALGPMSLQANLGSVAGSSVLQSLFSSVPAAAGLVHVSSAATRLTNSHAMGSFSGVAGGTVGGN

Homo sapiens = species on record: Homo sapiens; experiment: Inhibition of DNMT3A/3L (unknown origin) at 10 uM using un-biotinylated Poly(2'-deoxyinosinic-2'-deoxycytidylic acid) substrate using [3H-SAM] incubated for 1 hr by scintillation proximity assay; procedure, shortened: as §1
[16] = target: T1, Protein arginine N-methyltransferase 6; experiment: Inhibition of PRMT6 (unknown origin) assessed as reduction in incorporation of [3H]-labeled methyl group into biotinylated substrate using [3H-SAM] at 50 uM incubated for 1 hr by scintillation proximity assay relative to control; procedure, shortened: as §1
Target sequence in this assay (Q96LA8 whole entry, looked up): as the sequence (Q96LA8 whole entry, looked up) above

[17] = target: T4, Protein arginine N-methyltransferase 8; experiment: Inhibition of human PRMT8 using [3H]SAM as donor and [3H]methylated biotin-labeled peptide as substrate by scintillation proximity assay
Procedure, shortened: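 Radiometric SPA: ³H-methyl transfer from ³H-SAM to biotin-labeled peptide, captured on streptavidin/scintillant-coated plate, counts per minute read; substrate and cofactor each at their Km for the enzyme; compound titrated; IC50 from triplicate determinations, mean ± SD.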
Target sequence in this assay (Q9NR22 whole entry): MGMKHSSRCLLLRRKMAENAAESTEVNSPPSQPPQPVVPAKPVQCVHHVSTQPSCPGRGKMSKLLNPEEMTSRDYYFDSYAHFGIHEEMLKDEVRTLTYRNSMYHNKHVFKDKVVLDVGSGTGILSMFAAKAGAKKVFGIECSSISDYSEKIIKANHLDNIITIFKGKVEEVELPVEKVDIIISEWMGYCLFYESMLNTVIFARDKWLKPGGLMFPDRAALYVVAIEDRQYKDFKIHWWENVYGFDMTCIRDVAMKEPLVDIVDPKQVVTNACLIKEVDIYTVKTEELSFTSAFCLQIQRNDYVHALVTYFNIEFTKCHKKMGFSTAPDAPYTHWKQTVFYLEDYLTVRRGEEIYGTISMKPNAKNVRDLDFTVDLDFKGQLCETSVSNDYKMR

[18] = target: Protein arginine N-methyltransferase 5 (Homo sapiens) (UniProt O14744); experiment: Inhibition of PRMT5 (unknown origin) assessed as reduction in incorporation of [3H]-labeled methyl group into biotinylated substrate using [3H-SAM] at 10 uM incubated for 1 hr by scintillation proximity assay; procedure, shortened: as §1
Sequence of Protein arginine N-methyltransferase 5 (Homo sapiens) (O14744 whole entry): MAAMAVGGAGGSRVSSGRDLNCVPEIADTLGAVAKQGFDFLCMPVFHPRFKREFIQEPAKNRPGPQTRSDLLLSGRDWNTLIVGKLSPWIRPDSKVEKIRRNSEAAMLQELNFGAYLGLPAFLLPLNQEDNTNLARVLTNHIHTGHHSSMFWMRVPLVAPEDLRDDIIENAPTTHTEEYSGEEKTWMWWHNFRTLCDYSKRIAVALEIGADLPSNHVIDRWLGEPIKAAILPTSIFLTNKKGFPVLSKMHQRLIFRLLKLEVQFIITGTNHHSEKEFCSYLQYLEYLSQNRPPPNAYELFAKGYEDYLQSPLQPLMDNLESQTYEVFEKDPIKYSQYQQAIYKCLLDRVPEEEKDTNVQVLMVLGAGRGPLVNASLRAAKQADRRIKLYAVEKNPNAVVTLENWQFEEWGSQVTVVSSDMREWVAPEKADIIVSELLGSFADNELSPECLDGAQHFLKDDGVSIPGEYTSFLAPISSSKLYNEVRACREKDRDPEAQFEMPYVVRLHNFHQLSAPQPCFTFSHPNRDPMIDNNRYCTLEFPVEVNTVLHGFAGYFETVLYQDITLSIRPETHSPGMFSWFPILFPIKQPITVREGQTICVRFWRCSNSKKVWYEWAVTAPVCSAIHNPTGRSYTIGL

[19] = target: T3, Protein arginine N-methyltransferase 3; experiment: Inhibition of PRMT3 (unknown origin) assessed as reduction in incorporation of [3H]-labeled methyl group into biotinylated substrate using [3H-SAM] at 10 uM incubated for 1 hr by scintillation proximity assay; procedure, shortened: as §1
[20] = target: T1, Protein arginine N-methyltransferase 6; experiment: Inhibition of human PRMT6 pre-incubated for 1 to 30 mins using [3H]SAM as donor and [3H]methylated biotin-labeled peptide as substrate by scintillation proximity assay
[21] = target: Histone-lysine N-methyltransferase 2C (Homo sapiens) (UniProt Q8NEZ4); experiment: Inhibition of MLL3 (unknown origin) assessed as reduction in incorporation of [3H]-labeled methyl group into biotinylated substrate using [3H-SAM] at 10 uM incubated for 1 hr by scintillation proximity assay; procedure, shortened: as §1
[22] = target: Histone-lysine N-methyltransferase SETD7 (Homo sapiens) (UniProt Q8WTS6); experiment: Inhibition of SETD7 (unknown origin) assessed as reduction in incorporation of [3H]-labeled methyl group into biotinylated substrate using [3H-SAM] at 10 uM incubated for 1 hr by scintillation proximity assay; procedure, shortened: as §1

## C=CC(=O)Nc1cccc(-c2c[nH]cc2CN(C)CCN)c1
[1]
  inhibition: > 90%
[2]
  IC50: 5600 nM
  inhibition: Dose-dependent effect
[3]
  Activity: inactive
[4]
  inhibition: inactive
[5]
  Activity: inactive
[6]
  inhibition: inactive
[7]
  Activity: inactive
[8]
  inhibition: inactive
[9]
  inhibition: > 90%
[10]
  inhibition: > 50%
[11]
  inhibition: inactive
[12]
  inhibition: inactive
[13]
  inhibition: inactive
[14]; read-out: IC50
  IC50: 18 nM
[14]; read-out: pIC50 (converted)
  IC50: 15.8 nM
[15]
  inhibition: inactive
Homo sapiens
  inhibition: inactive
[16]
  inhibition: > 50%
[17]
  IC50: 110 nM
[18]
  inhibition: inactive
[19]
  inhibition: > 90%
[20]
  Ki: 16 nM
  Kinact: 0.08 min⁻¹
[21]
  inhibition: inactive
[22]
  inhibition: inactive
